This is a sample that favours compounds with a hit; in the whole collection about 2.1% have one here.
EP2 mod = modulators of human EP2 prostaglandin E2 receptor; P43116; EP2-expressing cells, cAMP HTRF FRET, PGE2 co-stimulation; induction, % at 25 µM; actives 0.83% (n = 260,000); AID 940;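 active = compounds whose cAMP rise, as percent of the full-agonist control response, exceeds 60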;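 also: rat C6 glioma line stably carrying human EP2 under a CMV promoter; the protocol text gives 20 µM as final concentration; 100% = response of wells given 1 µM PGE2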
Target sequence (P43116 whole entry, looked up): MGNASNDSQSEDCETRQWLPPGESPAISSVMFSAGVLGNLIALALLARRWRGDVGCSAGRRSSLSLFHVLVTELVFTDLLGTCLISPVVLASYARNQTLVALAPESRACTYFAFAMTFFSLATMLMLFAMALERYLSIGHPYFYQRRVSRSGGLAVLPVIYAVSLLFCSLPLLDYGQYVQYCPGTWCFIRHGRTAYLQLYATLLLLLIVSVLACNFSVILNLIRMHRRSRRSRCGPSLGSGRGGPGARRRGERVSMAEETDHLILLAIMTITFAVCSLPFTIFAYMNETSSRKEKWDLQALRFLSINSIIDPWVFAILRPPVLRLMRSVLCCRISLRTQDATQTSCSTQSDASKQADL
KLK5 inh = inhibitors of human kallikrein 5 | actives 0.59% (n = 210,000) | Q9Y337 | inhibition, % at 5 µM | recombinant hK5, fluorogenic AMC substrate cleavage;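 active = inhibition of 40% or more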;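 also: 0% = enzyme controls without compound and 100% = no-enzyme blanks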
Target sequence (Q9Y337 67-293 limits assumed): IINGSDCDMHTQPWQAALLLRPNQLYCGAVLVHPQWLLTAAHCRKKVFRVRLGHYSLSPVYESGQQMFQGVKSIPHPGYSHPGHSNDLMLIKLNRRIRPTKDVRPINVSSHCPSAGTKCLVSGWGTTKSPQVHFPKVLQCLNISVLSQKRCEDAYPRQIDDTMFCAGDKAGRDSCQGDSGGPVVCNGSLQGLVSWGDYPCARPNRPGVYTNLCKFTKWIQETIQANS
FXIa inh 1536 = blocks human coagulation factor XIa protease activity; P03951; purified FXIa, Boc-Glu-Ala-Arg-AMC fluorogenic substrate; inhibition, % at 5 µM; actives 0.14% (n = 220,000);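 active = inhibition of at least 40%; inactive = inhibition below 40%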;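 also: fluorescence of freed AMC excited at 355 nm; 0% = enzyme without compound and 100% = no enzyme blank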
FXIIa inh 1536 = factor XIIa (human) inhibition | P00748 | purified FXIIa, Boc-QGR-AMC fluorogenic substrate, 2 h | inhibition, % at 5 µM | actives 0.3% (n = 220,000) | AID 800; in the data active = inhibition above about 40%;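 also: 0% = enzyme with no compound and 100% = blank without enzyme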
PGE2 EP2 inh = inhibitors of human EP2 prostaglandin E2 receptor | P43116 | C6 glioma cells expressing human EP2, cAMP TR-FRET; cells stimulated with saturating PGE2 | inhibition, % at 25 µM | actives 0.52% (n = 260,000);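 active = percent inhibition above 40 after rounding to a whole number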;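 also: rat C6 glioma host cells with rolipram phosphodiesterase inhibitor present; the protocol text gives 20 µM as final concentration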
thrombin 1536 = blocks human thrombin protease activity; actives 0.26% (n = 220,000); P00734; inhibition, % at 5 µM; alpha-thrombin, Boc-VPR-AMC fluorogenic substrate cleavage; AID 1046;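 active = inhibition at or above 40%; inactive = inhibition below 40%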;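 also: 0% = enzyme with no compound and 100% = wells without enzyme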
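Material: human alpha-thrombin enzyme / Medium: pH 7.5 Tris (50 mM) with NaCl 150 mM, Tween 20 0.05% / Compound: single-point dosing at 5 µM, 0.2% DMSO / Incubation: enzyme reaction carried out at room temperature / Detection: AMC fluorescence, 355/460 nm / Read-out basis: percent inhibition scaled between no-compound controls and no-enzyme blanks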
* = called active by the depositor; nt = not tested or not shown.

SMILES | EP2 mod | KLK5 inh | FXIa inh 1536 | FXIIa inh 1536 | PGE2 EP2 inh | thrombin 1536
COc1ccccc1-c1cc(C(=O)NCc2noc(-c3ccccc3)n2)no1 | -88 | nt | nt | nt | 7 | nt
Cc1ccc(-n2c(C)nc3oc4ccccc4c(=O)c3c2=O)cc1 | 16 | -1 | 20 | 22 | 16 | -2
COc1ccc2c(c1)NC1(CCN(Cc3cnn(C)c3C)CC1)c1cccn1-2 | -98 | nt | nt | nt | 6 | nt
Cc1ccnc(N2C(=O)c3ccccc3C2Nc2ccccc2Cl)c1 (stereo unspecified) | 48 | 4 | 3 | 7 | 9 | -1
Cc1onc(-c2ccccc2)c1C(=O)NCc1ccccn1 | 21 | 2 | 0 | -6 | 18 | -21
COc1ccc2cc(CN(CCCO)S(=O)(=O)c3c(C)cc(C)cc3C)c(=O)[nH]c2c1 | -1 | nt | nt | nt | 13 | nt
CCCC1=NN(C(=O)Cc2ccc([N+](=O)[O-])cc2)C(O)(C(F)(F)F)C1 (stereo unspecified) | -23 | -23 | -7 | -4 | 6 | -2
O=C(CSc1nnc(-c2ccccc2)c(-c2ccccc2)n1)Nc1ccc(Br)cn1 | 10 | 2 | 23 | 28 | 6 | 62*
CC(=O)Nc1cccc(C(=O)/C=C/c2ccc(C)cc2)c1 | 14 | 61* | 10 | 32 | 10 | 17
CC(C)(C)SCCNS(=O)(=O)c1ccc2ccccc2c1 | 1 | -15 | 7 | 12 | 4 | -2
CCCc1nc(SCC(=O)Nc2nc(C)c(C)s2)c2ccccc2n1 | 63* | nt | nt | nt | 8 | nt
Nc1nc(CN2CCCCC2)cs1 | 17 | 62* | -1 | -3 | 13 | 104*
CC(=O)Nc1ccc(NS(=O)(=O)c2ccc(C)cc2)cc1[N+](=O)[O-] | 4 | 47* | -13 | 4 | 2 | -5
CCCc1nnc(SCC(=O)N2CCCCC2)n1CC1CCCO1 (stereo unspecified) | 3 | 57* | 0 | 21 | 7 | 17
COc1ccc(S(=O)(=O)Nc2cc3c4c(oc3c3ccccc23)CC(C)(C)CC4=O)cc1 | 5 | 48* | 3 | -5 | 10 | 24
O=C1NCC(COCc2ccco2)O1 (stereo unspecified) | 18 | 32 | 8 | 17 | 17 | 103*
CCS(=O)(=O)N1CCCC(c2nc(-c3cccc(OC)c3)no2)C1 (stereo unspecified) | 6 | 40* | 5 | 19 | 10 | 15
Cc1nc(C)c(C(=O)NCCC(c2ccccc2)c2ccccc2)o1 | -21 | -10 | -9 | -1 | 8 | -3
COC(=O)c1cccc(NC(=O)CSc2ncn[nH]2)c1 | 1 | -2 | 44* | 54* | 9 | 2
CCOC(=O)C(C)(C)N(Cc1cccc(C)c1)S(=O)(=O)c1cccc([N+](=O)[O-])c1 | 36 | -7 | 23 | 25 | 5 | -4
CN1CCN(c2oc(-c3ccco3)nc2S(=O)(=O)c2ccccc2)CC1 | -3 | -19 | 6 | 10 | 15 | 4
COc1cccc(C(=O)N/N=C/c2ccc(OC3CSC3)cc2)c1 | -4 | 45* | 19 | 25 | 10 | 25
NC(=O)Cn1nc(C(F)(F)F)c2cccn2c1=O | -3 | nt | nt | nt | 8 | nt
CC1CCCN(C(c2cc3cc4c(cc3[nH]c2=O)OCO4)c2nnnn2CC2CCCO2)C1 (stereo unspecified) | -22 | nt | nt | nt | 7 | nt
Cc1noc(C)c1CSCC(=O)NC1=NCCS1 | nt | nt | nt | nt | 6 | nt
SMILES | EP2 mod | KLK5 inh | FXIa inh 1536 | FXIIa inh 1536 | PGE2 EP2 inh | thrombin 1536
COc1cc(C(=O)N2CCN(Cc3ccccc3C(F)(F)F)CC2)cc(OC)c1OC | 9 | 0 | 8 | 13 | nt | -4
CC1CCC(N(C(=O)c2csnn2)C(C(=O)NC2CCCC2)c2ccccc2)CC1 (stereo unspecified) | 45 | nt | nt | nt | 10 | nt
Cc1oc(C(C)(C)C)cc1C(=O)Nc1ccc2c(c1)OCCO2 | -61 | 40* | 0 | 3 | nt | 22
O=C(O)CP(=O)(c1ccccc1)c1ccccc1 | 25 | 42* | 2 | 18 | 12 | 10
CC(C)N1CCN(c2ccncc2S(=O)(=O)N2CCCCC2)CC1 | 1 | nt | nt | nt | 41* | nt
CCc1nn(CCC(N)=O)c(=O)c2cc3ccsc3n12 | 6 | nt | nt | nt | 7 | nt
O=C(Nc1sc(NC(=O)c2cccs2)nc1-c1cccs1)c1ccccc1 | 61* | nt | nt | nt | 18 | nt
Cc1ccccc1-c1nnc(SCC(N)=O)o1 | 14 | nt | nt | nt | 19 | nt
COc1cc(/C=C/C(=O)OCc2c(C)noc2C)ccc1OC(F)F | -4 | 54* | 39 | 35 | 83* | 13
O=C(NCc1nc(-c2ccncc2)n[nH]1)C(c1ccccc1)C1CCCC1 (stereo unspecified) | -6 | nt | nt | nt | 8 | nt
O=C(Cn1nc(-c2ccoc2)oc1=O)N1CCCC1 | -9 | nt | nt | nt | 2 | nt
COc1ccc2c(c1)Cc1cc(N=[N+]([O-])c3ccc4c(c3)Cc3cc(OC)ccc3-4)ccc1-2 | -80 | nt | nt | nt | 114* | nt
Cc1cccc(C)c1NC(=S)N/N=C/c1c(Cl)cccc1Cl | 24 | 23 | 31 | 29 | 1 | 50*
CC(=O)CSc1nnc2c3ccccc3nc(C(C)(C)C)n12 | 61* | -1 | -3 | 2 | 14 | 12
COC(=O)C1C(=O)C2=C(CC1C)Nc1ccccc1NC2c1cccc(OC)c1O (stereo unspecified) | 12 | nt | nt | nt | 8 | nt
CCOC(=O)c1c(C)[nH]c(C)c1C(=O)CSc1nnnn1-c1ccccc1 | 64* | -12 | 1 | 13 | 15 | -1
CC(=O)c1cccc(NC(=O)c2csc(-n3nc(C)cc3C(F)(F)F)n2)c1 | 29 | 56* | 11 | 21 | 11 | 19
COc1ccc(-c2ccc(CCC(=O)O)n2-c2ccccc2O)cc1 | 17 | 16 | 5 | 17 | 7 | 59*
O=C(C[n+]1cnn(CC(=O)c2ccc(Cl)cc2Cl)c1)c1ccc([N+](=O)[O-])cc1 | -6 | 0 | 4 | 7 | 11 | 51*
COc1ccc(Cl)cc1NC(=O)Nn1cnnc1 | 4 | 5 | -20 | 4 | 12 | -5
Cc1nc(NCCc2ccc(F)cc2)c(C#N)c(C)c1[N+](=O)[O-] | 22 | -8 | -2 | 4 | 16 | -13
CCN(CC)S(=O)(=O)c1cccc(NC(=O)/C=C/c2ccc([N+](=O)[O-])cc2)c1 | 13 | -8 | 5 | 7 | 3 | -3
Cc1ccc2nc(NC(=O)CSCC(=O)OCC(=O)c3ccc(Br)cc3)sc2c1 | -17 | 9 | 7 | 19 | nt | 92*
COc1ccc(N(Cc2cc3cccc(C)c3[nH]c2=O)C(=O)C2CCCO2)cc1 (stereo unspecified) | -4 | 54* | 9 | 1 | 3 | -6
COc1ccccc1C1(O)CCN(CC(O)c2ccc(F)c(F)c2)CC1 (stereo unspecified) | -99 | nt | nt | nt | 6 | nt
O=C1C=C(N2CCN(c3ccccn3)CC2)C(=O)c2c(O)ccc(O)c21 | -9 | nt | nt | nt | 66* | nt
CCn1nnc(NC(=O)c2ccccc2F)n1 | 5 | nt | nt | nt | 8 | nt

Screening data deposited in PubChem BioAssay by several laboratories.
